Reference: ChEMBL document CHEMBL3745614, “Potent and selective N-(4-sulfamoylphenyl)thiourea-based GPR55 agonists” (Eur J Med Chem, 2016)
Activity calls are given as the source filed them. No cut-off for these calls is given here.

Tests used:
[1] = molecular target: T1, G-protein coupled receptor 55 (Homo sapiens, UniProt Q9Y2T6); assay: Agonist activity at human GPR55 expressed in Saccharomyces cerevisiae by beta-galactosidase reporter assay
[2] = molecular target: T2, Sodium- and chloride-dependent glycine transporter 1 (Homo sapiens, UniProt P48067); assay: Inhibition of GlyT1 (unknown origin) expressed in HEK293 cells by scintillation proximity assay; format: cell-based
T2 sequence (P48067 whole entry): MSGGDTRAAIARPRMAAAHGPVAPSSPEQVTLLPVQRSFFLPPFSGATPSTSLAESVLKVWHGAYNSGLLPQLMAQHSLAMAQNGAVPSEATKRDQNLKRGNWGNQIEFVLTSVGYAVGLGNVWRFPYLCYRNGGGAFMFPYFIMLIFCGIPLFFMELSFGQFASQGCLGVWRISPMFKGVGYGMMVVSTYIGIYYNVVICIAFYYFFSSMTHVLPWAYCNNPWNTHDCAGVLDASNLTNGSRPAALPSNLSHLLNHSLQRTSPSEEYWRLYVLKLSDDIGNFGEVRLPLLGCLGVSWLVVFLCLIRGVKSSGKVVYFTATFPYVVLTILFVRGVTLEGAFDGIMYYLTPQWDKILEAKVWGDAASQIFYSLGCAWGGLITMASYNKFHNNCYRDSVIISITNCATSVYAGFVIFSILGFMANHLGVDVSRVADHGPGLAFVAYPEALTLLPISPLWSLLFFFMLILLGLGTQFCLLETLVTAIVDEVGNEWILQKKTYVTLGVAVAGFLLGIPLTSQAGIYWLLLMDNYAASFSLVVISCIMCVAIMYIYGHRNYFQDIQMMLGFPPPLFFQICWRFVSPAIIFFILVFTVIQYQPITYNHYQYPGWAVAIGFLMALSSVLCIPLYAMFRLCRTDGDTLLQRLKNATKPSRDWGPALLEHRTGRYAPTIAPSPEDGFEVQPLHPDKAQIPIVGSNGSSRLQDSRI

[3] = molecular target: T1, G-protein coupled receptor 55; assay: Agonist activity at human GPR55 expressed in HEK293 cells assessed as calcium signalling at 10 uM by fura 2-based digital epifluorescence microscopy; format: functional, cell-based
[4] = molecular target: T1, G-protein coupled receptor 55; assay: Agonist activity at human GPR55 expressed in CHOK1 cells at 10 uM by pathHunter beta-arrestin assay relative to LPI; format: cell-based; conditions: CHO-K1
In short: (§1)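 PathHunter eXpress GPR55 CHO-K1 β-arrestin kit run per the kit protocol, compounds screened at 10 μM. Luminescence read and expressed as percentage of the signal from bovine liver LPI at 1 μM. Mean with range of two experiments, each done in duplicate.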

[5] = molecular target: Cannabinoid receptor 2 (Homo sapiens) (UniProt P34972); assay: Agonist activity at CBR2 (unknown origin) assessed as [35S]GTPgammaS binding at 10 uM by […] assay relative to control; format: functional
[6] = molecular target: Cannabinoid receptor 2 (Homo sapiens) (UniProt P34972); assay: Antagonist activity at human CBR2 assessed as [35S]GTPgammaS binding at 10 uM by […] assay relative to control; format: functional; parameters: scale not given: the % may be the effect or the level left
[7] = molecular target: Cannabinoid receptor 1 (Homo sapiens) (UniProt P21554); assay: Agonist activity at CBR1 (unknown origin) assessed as [35S]GTPgammaS binding at 10 uM by […] assay relative to control; format: functional
[8] = molecular target: T3, Monoacylglycerol lipase ABHD6 (Homo sapiens) (UniProt Q9BV23); assay: Inhibition of human ABHD6 expressed in […] cells using 2-AG as substrate assessed as glycerol liberation at 1 uM preincubated for 30 mins followed by 2-AG addition measured for 90 mins by fluorescent glycerol assay relative to control; format: cell-based; parameters: scale not given: the % may be the effect or the level left
T3 sequence (whole entry): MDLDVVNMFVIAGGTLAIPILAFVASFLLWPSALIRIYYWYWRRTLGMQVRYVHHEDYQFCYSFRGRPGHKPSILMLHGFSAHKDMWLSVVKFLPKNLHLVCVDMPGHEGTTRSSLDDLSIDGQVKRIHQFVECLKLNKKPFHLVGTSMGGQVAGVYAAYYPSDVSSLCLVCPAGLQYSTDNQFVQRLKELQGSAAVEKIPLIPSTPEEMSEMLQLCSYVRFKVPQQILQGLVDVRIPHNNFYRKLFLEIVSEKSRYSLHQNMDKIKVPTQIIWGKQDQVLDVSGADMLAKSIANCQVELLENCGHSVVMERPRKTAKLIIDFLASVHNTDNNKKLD
In short: (§2)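 Lysates of HEK293 cells transiently overexpressing hABHD6 or hABHD12, 0.3 μg protein/well. Pretreated 30 min with DMSO or compound, then 2-AG added (12.5 μM final). Glycerol release coupled enzymatically to H2O2-dependent resorufin formation; fluorescence (ex 530/em 590 nm) followed kinetically for 90 min.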

[9] = molecular target: T4, Fatty-acid amide hydrolase 1 (Homo sapiens) (UniProt O00519); assay: Inhibition of human FAAH expressed in African green monkey COS-7 cell membranes using [3H]-AEA as substrate assessed as residual activity at 10 uM preincubated for 10 mins followed by substrate addition measured after 10 mins by liquid scintillation counting analysis relative to control
T4 sequence (whole entry): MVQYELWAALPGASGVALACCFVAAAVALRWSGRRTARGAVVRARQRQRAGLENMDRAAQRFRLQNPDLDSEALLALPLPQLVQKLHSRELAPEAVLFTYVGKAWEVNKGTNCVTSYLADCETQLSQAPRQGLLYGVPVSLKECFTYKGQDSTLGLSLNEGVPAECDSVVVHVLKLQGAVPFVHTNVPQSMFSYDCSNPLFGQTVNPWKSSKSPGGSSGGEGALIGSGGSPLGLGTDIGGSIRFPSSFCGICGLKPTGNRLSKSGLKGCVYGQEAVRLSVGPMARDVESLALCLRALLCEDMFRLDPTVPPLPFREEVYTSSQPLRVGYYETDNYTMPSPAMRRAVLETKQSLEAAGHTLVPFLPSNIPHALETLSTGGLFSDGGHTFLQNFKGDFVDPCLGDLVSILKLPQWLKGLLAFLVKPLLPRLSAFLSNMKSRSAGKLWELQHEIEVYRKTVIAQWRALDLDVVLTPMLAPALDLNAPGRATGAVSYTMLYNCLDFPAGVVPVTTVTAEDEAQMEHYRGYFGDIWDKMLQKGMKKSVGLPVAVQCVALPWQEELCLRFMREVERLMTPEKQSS
In short: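 Membranes of COS-7 cells overexpressing hFAAH, 1 μg protein per incubation. Substrate 20 μM AEA including 10 nM [3H]AEA (60 Ci/mmol). Compounds tested at 10 μM.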

[10] = molecular target: Cannabinoid receptor 1 (Homo sapiens) (UniProt P21554); assay: Antagonist activity at human CBR1 assessed as [35S]GTPgammaS binding at 10 uM by radiometric assay relative to control; parameters: scale not given: the % may be the effect or the level left
[11] = molecular target: T1, G-protein coupled receptor 55; assay: Agonist activity at human GPR55 expressed in CHOK1 cells at 10 uM by pathHunter beta-arrestin assay relative to control; format: cell-based; conditions: CHO-K1; in short: as §1
[12] = molecular target: T5, Lysophosphatidylserine lipase ABHD12 (Homo sapiens) (UniProt Q8N2K0); assay: Inhibition of human ABHD12 expressed in […] cells using 2-AG as substrate assessed as glycerol liberation at 1 uM preincubated for 30 mins followed by 2-AG addition measured for 90 mins by fluorescent glycerol assay relative to control; format: cell-based; parameters: scale not given: the % may be the effect or the level left; in short: as §2
T5 sequence (whole entry): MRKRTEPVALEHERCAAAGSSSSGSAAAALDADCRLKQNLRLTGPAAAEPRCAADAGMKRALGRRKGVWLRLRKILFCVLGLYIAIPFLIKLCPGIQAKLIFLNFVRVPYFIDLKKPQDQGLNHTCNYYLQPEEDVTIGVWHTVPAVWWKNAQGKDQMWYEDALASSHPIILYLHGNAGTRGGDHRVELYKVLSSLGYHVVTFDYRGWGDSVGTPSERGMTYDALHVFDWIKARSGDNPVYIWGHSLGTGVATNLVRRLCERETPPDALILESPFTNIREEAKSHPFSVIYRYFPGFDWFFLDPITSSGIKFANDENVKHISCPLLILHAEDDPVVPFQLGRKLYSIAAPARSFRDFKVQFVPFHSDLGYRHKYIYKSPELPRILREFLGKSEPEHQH

[13] = molecular target: T6, Monoglyceride lipase (Homo sapiens) (UniProt Q99685); assay: Inhibition of human MGL expressed in […] cells using 2AG as substrate assessed as residual activity at 10 uM preincubated for 10 mins followed by substrate addition measured after 10 mins by HPLC analysis; format: cell-based
T6 sequence (whole entry): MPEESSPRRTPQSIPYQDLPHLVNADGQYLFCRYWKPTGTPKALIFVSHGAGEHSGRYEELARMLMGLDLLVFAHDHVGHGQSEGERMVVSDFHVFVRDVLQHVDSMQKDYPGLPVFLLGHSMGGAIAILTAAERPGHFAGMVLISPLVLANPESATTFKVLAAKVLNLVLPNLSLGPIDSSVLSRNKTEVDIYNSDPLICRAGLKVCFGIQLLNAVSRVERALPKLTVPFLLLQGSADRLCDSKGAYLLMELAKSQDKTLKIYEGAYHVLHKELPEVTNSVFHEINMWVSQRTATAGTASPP
In short: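 Lysates of HEK cells overexpressing hMGL, 2.5 μg protein per incubation, substrate at 50 μM. Compounds tested at 10 μM.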

T1 sequence (Q9Y2T6 whole entry): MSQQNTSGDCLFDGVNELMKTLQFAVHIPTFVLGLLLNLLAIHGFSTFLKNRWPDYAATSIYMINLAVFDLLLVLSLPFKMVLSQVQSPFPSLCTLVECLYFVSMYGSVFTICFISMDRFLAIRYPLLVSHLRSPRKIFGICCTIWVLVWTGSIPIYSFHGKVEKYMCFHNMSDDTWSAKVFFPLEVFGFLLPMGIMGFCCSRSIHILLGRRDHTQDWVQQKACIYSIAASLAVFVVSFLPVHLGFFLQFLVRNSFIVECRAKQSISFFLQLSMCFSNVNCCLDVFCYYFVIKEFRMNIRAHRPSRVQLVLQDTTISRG
Cannabinoid receptor 2 (Homo sapiens), sequence (P34972 whole entry): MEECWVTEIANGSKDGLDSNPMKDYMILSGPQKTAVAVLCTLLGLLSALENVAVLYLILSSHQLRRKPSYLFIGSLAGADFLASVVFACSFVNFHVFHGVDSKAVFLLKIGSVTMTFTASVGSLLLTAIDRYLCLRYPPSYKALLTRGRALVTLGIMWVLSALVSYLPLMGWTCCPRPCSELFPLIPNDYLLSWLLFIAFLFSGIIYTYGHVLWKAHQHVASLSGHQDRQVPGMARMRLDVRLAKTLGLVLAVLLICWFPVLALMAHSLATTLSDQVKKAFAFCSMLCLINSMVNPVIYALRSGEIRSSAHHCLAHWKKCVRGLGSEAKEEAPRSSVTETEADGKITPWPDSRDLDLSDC
Cannabinoid receptor 1 (Homo sapiens), sequence (P21554 whole entry): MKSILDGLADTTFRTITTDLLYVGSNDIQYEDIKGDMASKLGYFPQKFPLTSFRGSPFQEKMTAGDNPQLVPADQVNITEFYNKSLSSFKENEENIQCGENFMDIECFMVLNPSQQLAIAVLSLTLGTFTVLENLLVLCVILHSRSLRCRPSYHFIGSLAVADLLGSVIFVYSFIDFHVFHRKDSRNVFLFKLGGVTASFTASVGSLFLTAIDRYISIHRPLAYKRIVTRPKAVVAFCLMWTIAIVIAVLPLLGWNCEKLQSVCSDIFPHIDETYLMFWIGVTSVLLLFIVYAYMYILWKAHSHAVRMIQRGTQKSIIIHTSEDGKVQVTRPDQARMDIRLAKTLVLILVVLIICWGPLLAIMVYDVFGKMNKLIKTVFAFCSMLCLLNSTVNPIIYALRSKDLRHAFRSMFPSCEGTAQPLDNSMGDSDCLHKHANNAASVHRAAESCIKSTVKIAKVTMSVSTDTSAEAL

Row | EC50 [1] [nM] | IC50 [2] [µM] | Activity [3] | Activity [4] [%] | Activity [5] [%] | Activity [6] [%] | Activity [7] [%] | Activity [8] [%] | Activity [9] [%] | Activity [10] [%] | Activity [11] [%] | Activity [12] [%] | Activity [13] [%] | SMILES
1 | 158 | 10 |  |  |  |  |  |  |  |  |  |  |  | CS(=O)(=O)c1ccc(-c2ccc(F)cc2)c(C(=O)N2CCN(c3ccc(N)cc3F)CC2)c1
2 |  |  | inactive | 107 | 95 | 95 | 100 | 103 | 93 | 98 | 157 | 100 | 98 | O=C(NC(=S)Nc1ccc(S(=O)(=O)NCc2ccc(I)cc2)cc1)c1ccc(-c2ccccc2)cc1
3 |  |  | inactive | 90 | 96 | 106 | 103 | 99 | 85 | 94 | 132 | 101 | 102 | O=C(NC(=S)Nc1ccc(S(=O)(=O)NCCc2c[nH]c3ccccc23)cc1)c1ccc(-c2ccccc2)cc1
4 | 316 | 0.02 |  |  |  |  |  |  |  |  |  |  |  | COC(C)c1ccc(N2CCN(C(=O)c3cc(S(C)(=O)=O)ccc3-c3ccc(F)cc3)CC2)c(F)c1 (stereo unspecified)
